Screens deposited in PubChem BioAssay by several laboratories.
Rows were chosen to be rich in hits. Some 1.4% of all compounds tested hit in one or more screens of this group.
Vif inh: inhibitors of HIV Vif | HEK293T cells, Vif self-association by quenched fluorescence, imaging, 24 h | inhibition, % at 7.49 µM | 340,000 compounds, 0.35% hits | AID 602346; in the data active = inhibition above about 50%, passing the limit was not always enough; inconclusive = no clear call, values can overlap the other calls; inactive = below about 31%
CASP6 VEID inh: inhibitors of human caspase-6. P55212. purified caspase-6, Z-VEID-R110 cleavage fluorescence. inhibition, % at 12.5 µM. 350,000 compounds, 0.53% hits. AID 686996;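 active = mean inhibition across replicates at least about 35%, with every replicate also reaching that limit, limit read from the data; inconclusive = only one of the two criteria met; inactive = neither criterion met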;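 also: 0% = median of neutral control wells and 100% = no fluorescence left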
Target sequence (P55212 24-179 limits assumed): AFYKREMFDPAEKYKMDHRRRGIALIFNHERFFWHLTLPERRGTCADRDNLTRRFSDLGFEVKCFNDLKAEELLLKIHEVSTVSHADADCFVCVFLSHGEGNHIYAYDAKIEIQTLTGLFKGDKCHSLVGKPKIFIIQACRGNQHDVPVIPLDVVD
Target sequence (P55212 194-293 limits assumed): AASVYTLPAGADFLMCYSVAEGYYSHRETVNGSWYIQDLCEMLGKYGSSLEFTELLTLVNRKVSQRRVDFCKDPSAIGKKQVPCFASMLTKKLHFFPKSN
Myeloid diff 2: compounds promoting myeloid differentiation. ER-HoxA9 myeloid progenitors, lysozyme-GFP differentiation, flow cytometry. calls only at 10 µM. 360,000 compounds, 1% hits. AID 624256;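 active = normalized GFP-positive differentiation at or above the plate's own cutoff, the solvent-only control mean plus 3 SD; inconclusive = no clear call, values can overlap the other calls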;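 also: cells exposed to compound for four days before flow analysis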
T cell modulator: T cell immune modulation candidate. 2C CD8+ T cell-vesicle binding, flow cytometry; active compounds read low. response (vesicle binding), % at 7 µM. 330,000 compounds, 0.068% hits. AID 2052;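 active = response, share of CD8 T cells binding vesicles, and their 90th percentile fluorescence all below set limits, cut at about 80% in these data, passing the limit was not always enough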;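 also: values below 100% mean blocked vesicle binding to the CD8+ T cells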
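Material: murine 2C transgenic CD8+ T lymphocytes / Also added: QL9-peptide-loaded Drosophila micro-vesicles bearing Ld, ICAM-1 and B7-1 / Schedule: binding step 1.5 h, 37 °C, antibody labelling 20 min, ice / Signal: flow cytometry, PE anti-B7-1 (FL2) versus Alexa647 anti-CD8 (FL8), PFA-fixed / Evaluation: percent CD8+ FL2 mean versus row control / Benchmarks: naked versus QL9-loaded vesicles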
The depositor's hits bear a star.

Screening Cn1c(=O)[nH]c(=O)c2c1nc(N1CCN(Cc3ccccc3)CC1)n2CCSc1ncccn1 returned Vif inh -6, CASP6 VEID inh -1, Myeloid diff 2 active and T cell modulator 100.
For COc1cc2c(cc1OC)CN(c1nc(CN3CCOCC3)nc3sc4c(c13)CCCC4)CC2 the results were Vif inh 1, Myeloid diff 2 active and T cell modulator 282.
Screening CC(C)(C)NC(=S)N/N=C\c1ccc(-c2ccc([N+](=O)[O-])cc2)o1 returned CASP6 VEID inh -1, Myeloid diff 2 active and T cell modulator 320.
For O=C(NC1CCCC1)C1CC(c2ccc(F)cc2)=NO1 (configuration not stated) the results were Vif inh -7, Myeloid diff 2 inactive and T cell modulator 0.0*.
For CS(=O)(=O)Nc1cccc(NC(=O)C2Cc3c(-c4cccc(F)c4)ccnc3O2)c1 (configuration not stated) the results were CASP6 VEID inh 3 and Myeloid diff 2 active.
O=C(Cc1ccncc1)NCC[C@@H]1CC[C@@H](NC(=O)C2CCCC2)[C@H](CO)O1 was read as CASP6 VEID inh 0.
For CCCCN(C(=O)c1cccc(S(=O)(=O)N2CCCC2)c1)c1c(N)n(CCC)c(=O)[nH]c1=O the results were CASP6 VEID inh 2, Myeloid diff 2 inactive and T cell modulator 421.
Screening O=C(O)Cc1sc(NC2CCCCC2)nc1-c1ccc(Cl)cc1 returned Vif inh -1, CASP6 VEID inh -1, Myeloid diff 2 active and T cell modulator 318.
Cc1cccc(CN2C(=O)N/C(=C/c3ccc(C)s3)C2=O)c1 was read as Vif inh -10, Myeloid diff 2 active and T cell modulator 0.
CC(C)N1CC(O)=C(c2nc3ccccc3[nH]2)C1=N was read as Vif inh -3, CASP6 VEID inh 1, Myeloid diff 2 inactive and T cell modulator 456.
Screening COc1cc(NC(=O)c2cccnc2)c(Cl)cc1NC(=O)c1ccccc1 returned Vif inh -1, CASP6 VEID inh 64*, Myeloid diff 2 inactive and T cell modulator 238.
For N#C/C(C(=O)NCc1ccccc1)=C1/N=C(NC(=O)c2cccs2)c2ccccc21 the results were Vif inh -2, CASP6 VEID inh 2, Myeloid diff 2 active and T cell modulator 326.
For CCCN1C[C@@H](C)[C@@H](OC)CN(C)C(=O)c2cc(NC(=O)Nc3c(C)noc3C)ccc2OC[C@@H]1C the results were CASP6 VEID inh 0.
Screening COc1ccc(C2NC(=S)NC3=C2CCCC3=C2SCCS2)cc1 (configuration not stated) returned Vif inh 56*, CASP6 VEID inh -2 and T cell modulator 210.
Screening Cc1c(N=C2N=C(NC(=O)NC(C)(C)C)c3ccccc32)c(=O)n(-c2ccccc2)n1C returned Vif inh 10, Myeloid diff 2 inactive and T cell modulator 32*.
`COc1cc(Cl)c(C)cc1NC(=O)CSc1sc2c(O)cc(=O)[nH]c2c1C#N` gave Vif inh 23, CASP6 VEID inh 26, Myeloid diff 2 inactive and T cell modulator 246.
CCCCOCCCNC(=O)C[C@@H]1C[C@@]2(C(=O)OCC)CCC=C2N(Cc2ccco2)C1=O was read as CASP6 VEID inh 49* and Myeloid diff 2 inactive.
Screening COC(=O)C1=CNC=C(C(=O)OC)C1c1ccccc1Cl returned Vif inh -5, Myeloid diff 2 inactive and T cell modulator 174.
For COc1cc2c(cc1OC(C)=O)C(=O)CCCC2 the results were Vif inh -1, CASP6 VEID inh 0 and Myeloid diff 2 inactive.
Screening CO[C@H]1CN(C)C(=O)c2ccc(NC(=O)c3ccccc3F)cc2OC[C@H](C)N(CC2CC2)C[C@@H]1C returned CASP6 VEID inh 0.
Screening Cc1cc(C)c(NC(=O)CSc2nnc(-c3ccco3)n2N)c(C)c1 returned Vif inh 3, Myeloid diff 2 inactive and T cell modulator 353.
For C[C@@H]1CCCCO[C@@H](CN(C)S(=O)(=O)c2ccc(Cl)cc2)[C@H](C)CN([C@@H](C)CO)C(=O)c2cc(NC(=O)c3ccncc3)ccc2O1 the results were CASP6 VEID inh 1.
Screening COCC(=O)N1[C@@H]2CN(C(=O)Nc3ccccc3F)c3ccccc3[C@@H]2[C@@H]1CO returned CASP6 VEID inh 36*.
Screening CCC(=O)N1CC(=O)N2[C@@H](CO)[C@H](c3ccc(C#Cc4cccc(OC)c4)cc3)[C@@H]2C1 returned CASP6 VEID inh -1.
For O=C(Nc1cc([N+](=O)[O-])ccc1O)c1ccc2c(c1)C(=O)N(Cc1ccco1)C2=O the results were CASP6 VEID inh 42*, Myeloid diff 2 inactive and T cell modulator 285.
`COC(=O)CN1C(=O)COc2ccc(S(=O)(=O)N3CCCCC3)cc21` gave Vif inh 2, CASP6 VEID inh 52* and Myeloid diff 2 inactive.
For Cc1noc(C)c1S(=O)(=O)N(C)C[C@H]1OCCCC[C@H](C)Oc2ccc(NC(=O)NC3CCCCC3)cc2C(=O)N([C@@H](C)CO)C[C@@H]1C the results were CASP6 VEID inh -2.
For COc1ccc(Nc2nc(Nc3ccc(OC)cc3)nc(-n3[nH]c(=O)c(C)c3C)n2)cc1 the results were Vif inh 56*, Myeloid diff 2 inactive and T cell modulator 695.
CC(=O)c1ccc(C(=O)Nc2ccc(N3CCOCC3)cc2)cc1 was read as Vif inh 1, Myeloid diff 2 inactive and T cell modulator 304.
Screening CCNCCC(CCC(C)C)c1ccc2c(c1)OCO2 (configuration not stated) returned Vif inh -6, CASP6 VEID inh -1, Myeloid diff 2 inactive and T cell modulator 652.
For Cc1nn(-c2ncc(C(F)(F)F)cc2Cl)c(=O)n1-c1c(F)cccc1F the results were Vif inh -20, CASP6 VEID inh 0, Myeloid diff 2 inactive and T cell modulator 159.
`CC1(Oc2cnc(Cl)c3ccccc23)CCN(Cc2ccc(OC(F)(F)F)cc2)C1` (configuration not stated) gave Vif inh -3, CASP6 VEID inh 46* and Myeloid diff 2 inactive.
For CCCCn1c(N)c(N(CC(C)C)C(=O)CC(NC(=O)c2ccccc2)c2ccccc2)c(=O)[nH]c1=O (configuration not stated) the results were Vif inh -5, CASP6 VEID inh 65*, Myeloid diff 2 inactive and T cell modulator 430.
Screening O=C(O)c1cc(O)c2c(c1)C(=O)c1cccc(O)c1C2=O returned Vif inh -2, CASP6 VEID inh 40*, Myeloid diff 2 inactive and T cell modulator 176.
Screening Brc1nc(-c2ccccc2)nc(-c2ccccc2)c1Br returned Vif inh 69*, CASP6 VEID inh -2, Myeloid diff 2 inactive and T cell modulator 938.
O=C1N=C(N2CCOCC2)S/C1=C/c1cccs1 was read as Myeloid diff 2 active and T cell modulator 155.
Screening Cc1cccn2c(=O)c3cc(C(=O)NCCN4CCOCC4)n(C)c3nc12 returned Vif inh 0, CASP6 VEID inh -4, Myeloid diff 2 active and T cell modulator 540.
`C[C@@H]1CCCCO[C@H](CN(C)C(=O)Cc2ccccc2)[C@H](C)CN([C@H](C)CO)C(=O)c2cc(NC(=O)c3ccccc3)ccc2O1` gave CASP6 VEID inh -39.
